The results in this text go back to ChEMBL document CHEMBL3045276, “Synthesis and biological activity of some novel trifluoromethyl-substituted 1,2,4-triazole and bis(1,2,4-triazole) Mannich bases containing piperazine rings” (2010).

Assay type in all cases: functional
In experiment [1] the test system is Echinochloa crus-galli. Description: Herbicidal activity against Echinochloa crus-galli (barnyard grass) assessed as inhibition of seedling growth at 100 ug/mL at 28 degC. An outline of the steps:
(§1)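 Ten barnyardgrass seeds placed in cup over glass beads and filter paper holding 5 mL aqueous test solution (emulsified if needed); germinated 65 h at 28 ± 1 °C under light. Mean above-ground seedling height per cup measured; inhibition percentage derived.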

Experiment [2] deals with Brassica rapa subsp. oleifera. Description: Herbicidal activity against Brassica rapa subsp. oleifera assessed as inhibition of root growth at 10 ug/mL at 28 degC. An outline of the steps: (§2)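 Rape seeds soaked 4 h in distilled water, then 15 per 6 cm dish on filter paper wetted with 2 mL aqueous test solution (emulsified if needed); germinated 65 h at 28 ± 1 °C in darkness. Mean length of 10 roots per dish measured; percentage inhibition calculated against distilled-water check.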

Experiment [3] relates to Brassica rapa subsp. oleifera. The experiment in a line: Herbicidal activity against Brassica rapa subsp. oleifera assessed as inhibition of root growth at 100 ug/mL at 28 degC. An outline of the steps:
as §2

In a further experiment the test system is Sclerotinia sclerotiorum. The experiment in a line: Fungicidal activity against Sclerotinia sclerotiorum in cucumber plant two seed leaves stage assessed as control efficacy from disease indices at 500 ug/mL at 18 to 30 degC and above 80%RH relative to control. Conditions: read-out: GI. In a few lines:
(§3)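 Cucumber seeds germinated (soaked 2 h in water at 50 °C, kept moist 24 h at 28 °C) and grown in 1:1 vermiculite/peat; two-seed-leaf plants sprayed at 500 μg/mL, then inoculated 2 h later by spraying conidial (C. cassiicola, A. citrullina, P. cubensis), bacterial (P. syringae) or mycelial (S. sclerotiorum) suspension. Held 18-30 °C, >80% RH; four repeats; control efficacy = (CK−PT)/CK×100 from disease indices once untreated plants fully symptomatic.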

The test system of experiment [4] is Pseudoperonospora cubensis. Description: Fungicidal activity against Pseudoperonospora cubensis in cucumber plant two seed leaves stage assessed as control efficacy from disease indices at 500 ug/mL at 18 to 30 degC and above 80%RH relative to control. Conditions: read-out: GI. In a few lines: as §3
Another experiment relates to Ascochyta. The experiment in a line: Fungicidal activity against Ascochyta […] in cucumber plant two seed leaves stage assessed as control efficacy from disease indices at 500 ug/mL at 18 to 30 degC and above 80%RH relative to control. Conditions: read-out: GI. An outline of the steps:
as §3

In experiment [5] the test system is Pseudomonas amygdali pv. lachrymans. The experiment in a line: Fungicidal activity against Pseudomonas syringae pv. lachrymans in cucumber plant two seed leaves stage assessed as control efficacy from disease indices at 500 ug/mL at 18 to 30 degC and above 80%RH relative to control. Conditions: read-out: GI. In a few lines:
as §3

For a further experiment, the system named is Corynespora cassiicola. Description: Fungicidal activity against Corynespora cassiicola in cucumber plant two seed leaves stage assessed as control efficacy from disease indices at 500 ug/mL at 18 to 30 degC and above 80%RH relative to control. Conditions: read-out: GI. An outline of the steps:
as §3

Experiment [6] has as its system Echinochloa crus-galli. Description: Herbicidal activity against Echinochloa crus-galli (barnyard grass) assessed as inhibition of seedling growth at 10 ug/mL at 28 degC. An outline of the steps:
as §1

Consider `FC(F)(F)c1nn(CN2CCN(c3ncccn3)CC2)c(=S)n1/N=C/c1ccccc1`, for which the inhibition – broadly, the change of the read-out against control, counted positive when it falls – at 100 µg/mL is 0% in the experiment on Echinochloa crus-galli [1] and 66.8% in experiment [3]. The figures for the inhibition at 10 µg/mL (in [2]; with Echinochloa crus-galli [6]) were 49.2% and 0%, respectively. Also, the inhibition of growth at 500 µg/mL in the experiment on Sclerotinia sclerotiorum came out at 41.7%; in [4], 66.3%; in the experiment with Ascochyta it was 37.1%; in [5] it was 55.8%; with Corynespora cassiicola it was 56.2%.
For the compound `COc1ccc(C(=CC(=O)N2CCOCC2)c2ccc(Cl)cc2)cc1OC` [DIMETHOMORPH], the inhibition of growth at 500 µg/mL with Sclerotinia sclerotiorum came out at 98.4%; in [4] it was 83.8%; in the experiment with Ascochyta, 98.4%; in [5], 14%; in the experiment on Corynespora cassiicola, 95.3%.
Turning to `Cc1cc(C)nc(N2CCN(Cn3nc(C(F)(F)F)n(/N=C/c4ccccc4[N+](=O)[O-])c3=S)CC2)n1`, the inhibition at 100 µg/mL stood at 10.2% in the experiment with Echinochloa crus-galli [1] and 11.2% in experiment [3]. Also, the inhibition at 10 µg/mL (in experiment [2]; with Echinochloa crus-galli [6]) was 0% each time. Moreover, the inhibition of growth at 500 µg/mL in the experiment on Sclerotinia sclerotiorum is 39.3%; in [4] it was 77.2%; in the experiment on Ascochyta it was 88.4%; in experiment [5], 46.5%; in the experiment with Corynespora cassiicola, 87.8%.
In the case of `Cc1cc(C)nc(N2CCN(Cn3nc(C(F)(F)F)n(/N=C/c4ccccc4)c3=S)CC2)n1`, the results for the inhibition at 100 µg/mL (in the experiment with Echinochloa crus-galli [1]; in experiment [3]) were 9.8% and 71.1%, respectively. Also, the inhibition at 10 µg/mL in [2] stood at 36.9%; in the experiment on Echinochloa crus-galli [6] it was 0%. Also, the inhibition of growth at 500 µg/mL in the experiment with Sclerotinia sclerotiorum stood at 48%; in [4], 74.1%; in the experiment with Ascochyta, 61.5%; in experiment [5] it was 55%; in the experiment with Corynespora cassiicola, 22.1%.
In the case of `COc1ccc(/C=N/n2c(C(F)(F)F)nn(CN3CCN(c4nc(C)cc(C)n4)CC3)c2=S)cc1`, the inhibition at 100 µg/mL in the experiment on Echinochloa crus-galli [1] amounted to 29.5%; in experiment [3], 67.7%. Further, the inhibition at 10 µg/mL in [2] worked out at 30.6%; in the experiment on Echinochloa crus-galli [6] it was 0%. The inhibition of growth at 500 µg/mL was found to be 62.6% in the experiment on Sclerotinia sclerotiorum; 87.3% in experiment [4]; 87.6% in the experiment with Ascochyta; 50.3% in experiment [5]; 83.7% in the experiment with Corynespora cassiicola.
As to `Cc1cc(C)nc(N2CCN(Cn3nc(C(F)(F)F)n(/N=C/c4ccccc4F)c3=S)CC2)n1`, the inhibition at 100 µg/mL amounted to 33.2% in the experiment with Echinochloa crus-galli [1] and 72.4% in [3]. Further, the figures for the inhibition at 10 µg/mL (in experiment [2]; in the experiment with Echinochloa crus-galli [6]) were 67.1% and 17.1%, respectively. Also, the inhibition of growth at 500 µg/mL in the experiment with Sclerotinia sclerotiorum is 72%; in [4] it was 79.2%; with Ascochyta, 83.5%; in experiment [5], 56.1%; in the experiment on Corynespora cassiicola, 78.7%.
For `COc1ccc(/C=N/n2c(C(F)(F)F)nn(CN3CCN(c4nccc(C)n4)CC3)c2=S)cc1`, the inhibition at 100 µg/mL in the experiment on Echinochloa crus-galli [1] came to 34.3%; in [3], 30.3%. Also, the inhibition at 10 µg/mL stood at 0% in experiment [2] and 15.3% in the experiment with Echinochloa crus-galli [6]. Also, the inhibition of growth at 500 µg/mL came out at 50.9% in the experiment with Sclerotinia sclerotiorum; 72.5% in experiment [4]; 67.7% in the experiment with Ascochyta; 30.6% in [5]; 52.8% in the experiment on Corynespora cassiicola.
`Cc1ccnc(N2CCN(Cn3nc(C(F)(F)F)n(/N=C/c4ccccc4[N+](=O)[O-])c3=S)CC2)n1`: the inhibition at 100 µg/mL with Echinochloa crus-galli [1] was 33.9%; in experiment [3], 0%. Moreover, the inhibition at 10 µg/mL in [2] came out at 0%; in the experiment with Echinochloa crus-galli [6], 11.5%. For the same compound, the inhibition of growth at 500 µg/mL was determined as 32.8% in the experiment with Sclerotinia sclerotiorum; 76.8% in [4]; 44.3% in the experiment with Ascochyta; 44.5% in experiment [5]; 73.8% in the experiment on Corynespora cassiicola.
Take `Cc1ccc(/C=N/n2c(C(F)(F)F)nn(CN3CCN(Cn4nc(C(F)(F)F)n(/N=C/c5ccc(C)c(C)c5)c4=S)CC3)c2=S)cc1C`: the inhibition at 100 µg/mL in the experiment on Echinochloa crus-galli [1] was determined as 28%; in experiment [3], 27.4%. Also, the inhibition at 10 µg/mL in experiment [2] stood at 0%; with Echinochloa crus-galli [6], 1.5%. In addition, the inhibition of growth at 500 µg/mL with Sclerotinia sclerotiorum stood at 32.7%; in experiment [4], 78.7%; with Ascochyta, 26%; in [5], 36.7%; with Corynespora cassiicola, 67.4%.
For the compound `Cc1ccnc(N2CCN(Cn3nc(C(F)(F)F)n(/N=C/c4ccccc4)c3=S)CC2)n1`, the inhibition at 100 µg/mL in the experiment with Echinochloa crus-galli [1] was 15.3%; in experiment [3], 12.5%. Also, the inhibition at 10 µg/mL in [2] stood at 0%; with Echinochloa crus-galli [6], 8.7%. Further, the inhibition of growth at 500 µg/mL with Sclerotinia sclerotiorum was 36.8%; in [4] it was 78.6%; with Ascochyta, 62.4%; in [5] it was 20.4%; with Corynespora cassiicola, 49.2%.
On to `COc1ccc(/C=N/n2c(C(F)(F)F)nn(CN3CCN(c4ncccn4)CC3)c2=S)cc1`, for which the figures for the inhibition at 100 µg/mL (with Echinochloa crus-galli [1]; in experiment [3]) were 18.6% and 78.8%, respectively. For the same compound, the inhibition at 10 µg/mL in [2] was 53.5%; in the experiment with Echinochloa crus-galli [6], 0%. Also, the inhibition of growth at 500 µg/mL worked out at 75.3% with Sclerotinia sclerotiorum; 79.5% in experiment [4]; 73.4% in the experiment with Ascochyta; 68.1% in experiment [5]; 73.4% in the experiment with Corynespora cassiicola.
`Fc1ccccc1/C=N/n1c(C(F)(F)F)nn(CN2CCN(Cn3nc(C(F)(F)F)n(/N=C/c4ccccc4F)c3=S)CC2)c1=S`: the inhibition at 100 µg/mL in the experiment on Echinochloa crus-galli [1] is 26.6%; in [3], 4.3%. The inhibition at 10 µg/mL in experiment [2] worked out at 0%; in the experiment with Echinochloa crus-galli [6], 10.7%. Further, the inhibition of growth at 500 µg/mL came out at 25.9% with Sclerotinia sclerotiorum; 79.9% in experiment [4]; 86.5% in the experiment on Ascochyta; 6.8% in [5]; 84.7% with Corynespora cassiicola.
As for `COC(=O)NC(=S)Nc1ccccc1NC(=S)NC(=O)OC` [THIOPHANATE METHYL], the inhibition of growth at 500 µg/mL in the experiment with Sclerotinia sclerotiorum worked out at 83.4%; in experiment [4] it was 68.7%; in the experiment on Ascochyta, 100%; in [5], 54.2%; in the experiment with Corynespora cassiicola, 78.8%.
Consider `COc1nc(C)nc(NC(=O)NS(=O)(=O)c2ccccc2Cl)n1` [CHLORSULFURON], for which the inhibition at 100 µg/mL turned out to be 29.9% in the experiment with Echinochloa crus-galli [1] and 80.4% in [3]. Also, the results for the inhibition at 10 µg/mL (in [2]; in the experiment on Echinochloa crus-galli [6]) were 76% and 8.2%, respectively.
In the case of `CC(C)NC(=O)N1CC(=O)N(c2cc(Cl)cc(Cl)c2)C1=O` [IPRODIONE], the inhibition of growth at 500 µg/mL in the experiment on Sclerotinia sclerotiorum worked out at 97.8%; in experiment [4], 55.9%; in the experiment on Ascochyta it was 98.4%; in experiment [5], 38.5%; in the experiment with Corynespora cassiicola it was 53.5%.
